Results collected from several papers.
Lines come from different studies, so protocols differ.
Organism: Klebsiella pneumoniae
Read-out: microbial growth

SMILES	assay	test system	setting	MIC
CC1(C)S[C@@H]2[C@H](NC(=O)[C@H](N)c3ccccc3)C(=O)N2[C@H]1C(=O)O	broth dilution	ATCC700603		8 µg/mL
CCCCCCC#Cc1cncc(-c2nnc(SCc3ccc(Cl)cc3)n2CCCN)c1	broth dilution	DSM30104		32 µg/mL
CO/N=C(\C(=O)N[C@@H]1C(=O)N2C(C(=O)O)=CCS[C@H]12)c1csc(N)n1	broth dilution	ATCC13883		0.125 µg/mL
O=C(N[C@H](CO)[C@H](O)c1ccc([N+](=O)[O-])cc1)C(Cl)Cl	broth dilution	ATCC43816		4 µg/mL
CCCCCCC#Cc1cncc(-c2nnc(SCc3cc([N+](=O)[O-])cc([N+](=O)[O-])c3)n2C2CCNCC2)c1	broth dilution	DSM30104		> 64 µg/mL
CN(C)c1cc(NC(=O)CNC(C)(C)C)c(O)c2c1C[C@H]1C[C@H]3[C@H](N(C)C)C(O)=C(C(N)=O)C(=O)[C@@]3(O)C(O)=C1C2=O	broth dilution	ATCC43816		< 0.5 µg/mL
CCCCCCCCCCCC[N+](C)(C)Cc1ccccc1		ATCC4352		8 µM
O=C(O)c1cn(C2CC2)c2cc(N3CCNCC3)c(F)cc2c1=O	broth dilution	ATCC27736	16 h	0.1 µM
CN(C)[C@@H]1C(O)=C(C(N)=O)C(=O)[C@@]2(O)C(O)=C3C(=O)c4c(O)cccc4[C@@](C)(O)[C@H]3C[C@@H]12	broth dilution	ATCC13883		1 µg/mL
Cc1cc(NS(=O)(=O)c2ccc(N)cc2)no1	broth dilution	ATCC43816		64 µg/mL
C[C@@H](O)[C@H]1C(=O)N2C(C(=O)O)=C(S[C@@H]3CN[C@H](C(=O)N(C)C)C3)[C@H](C)[C@H]12	broth dilution	ATCC13883		0.125 µg/mL
Cc1onc(-c2ccccc2)c1C(=O)N[C@@H]1C(=O)N2[C@@H]1SC(C)(C)[C@@H]2C(=O)O	broth dilution	ATCC700603		8 µg/mL
CCCCCCC#Cc1cncc(-c2nnc(SCc3ccc([N+](=O)[O-])cc3)n2CCCN)c1	broth dilution	DSM30104		> 64 µg/mL
N[C@@H](Cc1c[nH]c2ccc(Cl)cc12)C(=O)O		MGH78578	18 h	> 200 µM
CCCCCCC#Cc1cncc(-c2nnc(SCc3ccc([N+](=O)[O-])o3)n2CCCN)c1	broth dilution	DSM30104		> 64 µg/mL
CC[C@H]1OC(=O)[C@H](C)[C@@H](O[C@H]2C[C@@](C)(OC)[C@@H](O)[C@H](C)O2)[C@H](C)[C@@H](O[C@@H]2O[C@H](C)C[C@H](N(C)C)[C@H]2O)[C@](C)(O)C[C@@H](C)C(=O)[C@H](C)[C@@H](O)[C@]1(C)O	broth dilution	ATCC43816		32 µg/mL
C[C@H]1[C@H](NC(=O)/C(=N\OC(C)(C)C(=O)O)c2csc(N)n2)C(=O)N1S(=O)(=O)O	broth dilution	ATCC13883		0.0625 µg/mL
C[C@@H](O)[C@H]1C(=O)N2C(C(=O)O)=C(S[C@@H]3CN[C@H](C(=O)N(C)C)C3)[C@H](C)[C@H]12	broth dilution	ATCC43816		< 0.5 µg/mL
C[C@@H](O)[C@H]1C(=O)N2C(C(=O)O)=C(S[C@@H]3CN[C@H](C(=O)N(C)C)C3)[C@H](C)[C@H]12	broth dilution	ATCC700603		2 µg/mL
CC1(C)S[C@@H]2[C@H](NC(=O)[C@H](N)c3ccccc3)C(=O)N2[C@H]1C(=O)O	broth dilution	ATCC13883		> 64 µg/mL
CN(C)[C@@H]1C(O)=C(C(N)=O)C(=O)[C@@]2(O)C(O)=C3C(=O)c4c(O)cccc4[C@@](C)(O)[C@H]3C[C@@H]12	broth dilution	ATCC43816		2 µg/mL
